# Bioassay records: PubChem BioAssay, several laboratories
# A selection: hits, their analogues and other compounds. The true share with any hit is near 2.7%.
# RAM inhibit = blocks the yeast RAM network; inhibition, % at 50 µM; S. cerevisiae dse1pr::URA3 reporter, 5-FOA growth OD615, 2 d; analog-sensitive cbk1-as2 kinase mutant strain; 1.8% of 190,000 active; AID 868;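 active = inhibition above a set limit, 3 SD over mean compound inhibition, cut at about 8.4% in these data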;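 also: 0% = DMSO-only wells with no growth and 100% = 10 µM 1-NA-PP1 full growth; inhibition rescues growth on 5-FOA so higher OD means more RAM inhibition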
# Yeast life ext = extends the lifespan of yeast. 0.68% of 130,000 active. inhibition of the nicotinamide effect, % at 10 µM. S. cerevisiae growth with nicotinamide, OD615; deaD strain in restrictive glucose medium;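 active = inhibition above a set limit, placed 3 SD over the median of all compounds, cut at about 26% in these data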;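 also: 0% = nicotinamide-treated wells and 100% = cells grown without nicotinamide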
#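 assay system = DeaD-strain S. cerevisiae | buffer or medium = restrictive glucose medium | reagent = 1.5 mM nicotinamide | compound = 10 µM single point, 0.25% DMSO | incubation = 48 h compound exposure at 30 °C, humidified | signal = OD615 measurement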
# SDO1 yeast rescue = restores growth of sdo1-depleted yeast. S. cerevisiae sdo1-depleted JHY4D growth rescue, OD600 30 h; hits give high values; pdr5 snq2 efflux-pump mutant strain. z-score at 10 µM. 0.21% of 140,000 active. AID 817;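 active = z-score above 3 at both the 24 hr and the 30 hr optical density reads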;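 also: z-score against mean and SD of all compound wells on the same plate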
# BB579 growth dn = yeast BB579 growth reduction in restrictive medium; S. cerevisiae BB579 growth, OD615, 48 h; inhibition, % at 10 µM; 0.51% of 140,000 active;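 active = inhibition above a set limit, 3 SD over the mean compound inhibition, cut at about 44% in these data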
#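 Material: Saccharomyces cerevisiae DeaD strain BB579, replicative lifespan model yeast; buffer or medium: CSMM-D restrictive synthetic medium containing dextrose (glucose); compound: 10 µM single dose, DMSO 0.25%; timing: 48 h compound exposure at 30 °C after 4 h preincubation; signal: turbidity as optical density at 615 nm; benchmarks: positive control amphotericin B 10 µg/mL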
# RAM 5-FOA = RAM network inhibition, efflux-deficient strain; shares compounds with RAM inhibit; S. cerevisiae efflux-deficient reporter strain, 5-FOA growth OD615, 2 days; max inhibition, %; 1,200 tested, under 10 active; AID 1305; call rule not given here;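 also: plate controls were vehicle for no effect and reference inhibitor for full effect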
# Active calls of the source: *; x = no result given.
SMILES,RAM inhibit,Yeast life ext,SDO1 yeast rescue,BB579 growth dn,RAM 5-FOA
COC(=O)c1ccccc1NC(=O)c1ccc(COc2ccc3c(c2)CCC3)cc1,14*,-10,-2.4,-81,5
CCSC1=N/C(=C\c2ccc(-c3ccccc3[N+](=O)[O-])o2)C(=O)S1,14*,0,-0.53,-3,3
CCc1ccccc1NC(=O)/C(C#N)=C/c1ccc(Sc2ccccc2)o1,16*,2,0.42,-30,2
COC(=O)c1scc(C)c1N/N=C(\C)c1ccc(F)cc1F,13*,-3,-0.6,-51,5
CCCCc1ccc(-c2csc(/C(C#N)=C\c3ccc(C)o3)n2)cc1,14*,40,-0.17,-26,6
Cc1cccc(OCc2nnc(SCC(=O)c3ccccc3)o2)c1,12*,-8,0.95,-41,2
CC(=O)N1CCCN(Cc2cn(-c3cc(C)ccc3C)nc2-c2ccccc2)CC1,0,x,x,x,x
N#C/C(=C(/O)COC(=O)CSc1ccc2ccccc2c1)c1nc2ccccc2[nH]1,2,-1,1,-48,x
Cc1ccc(C)c(NC(=O)c2sc(Cl)nc2-c2ccccc2)c1,15*,-11,-1.1,-49,1
CCCN1CCN(C(=O)Cn2cnc3ccc(S(=O)(=O)N4CCC(C)CC4)cc3c2=O)CC1,2,x,x,x,x
COc1ccc(OC)c(NC(=O)C(Sc2ccccc2)c2ccccc2)c1 (stereo not drawn),14*,-6,-0.46,-24,4
CS(=O)(=O)c1ccc(SCC(=O)NC2CCS(=O)(=O)C2)c([N+](=O)[O-])c1 (stereo not drawn),3,x,x,x,x
COc1cc(CNn2c(C)n[nH]c2=S)cc(Cl)c1OCc1ccc(F)cc1,12*,5,-0.67,-46,1
CC(=O)c1ccc(NC(=O)c2ccc(S(=O)(=O)N3CCCC3)cc2)cc1,2,-6,-0.15,-32,x
Cc1cc(Br)cn2cc(C(=O)O)nc12,2,x,x,x,x
O=C(c1cccc(Cl)c1)N1CCCC(c2ccc(Cl)cc2)=N1,17*,-19,-1.8,-33,3
CCN(CC)S(=O)(=O)c1cccc(-c2nnc(SCCCC(=O)c3ccc(F)cc3)o2)c1,13*,4,-1.1,-45,3
CCc1ccc(NC(=S)N(CCN(C)C)C(C)c2ccncc2)cc1 (stereo not drawn),1,x,x,x,x
Cc1cc(Br)ccc1S(=O)(=O)n1ccnc1C,0,x,x,x,x
CCOC(=O)c1c(-c2cccs2)csc1NC(=O)COC(=O)c1c(C)noc1C,12*,-8,-0.24,-37,2
CCOC(=O)C(C)(C)Sc1nc2c(cnn2-c2ccc(Cl)cc2)c(=O)[nH]1,14*,4,-1.4,-103,3
Cn1nc(OC(=O)Nc2cccc(Cl)c2)cc1C(F)(F)F,2,-11,-1.1,-42,x
CCCCOc1ccc(S(=O)(=O)Nc2cc(OC)ccc2OC)cc1,11*,-1,0.67,-34,2
Cc1nn(-c2ccccc2)c2c1C(c1ccc(Cl)cc1)N(c1ccccc1)C(=O)N2 (stereo not drawn),3,2,-0.47,-12,x
O=[N+]([O-])c1ccc(O)c2cccnc12,-1,x,x,x,x
SMILES,RAM inhibit,Yeast life ext,SDO1 yeast rescue,BB579 growth dn,RAM 5-FOA
Cn1c(N)c(C(=O)c2ccc(Cl)cc2)c(=O)n(C)c1=O,-1,-4,1.4,-11,x
CCN(CC(O)CON=C1c2ccccc2-c2ccccc21)S(=O)(=O)c1ccc(C)cc1 (stereo not drawn),15*,11,-0.26,-36,8
CCCC(=O)Oc1ccc(N(C(=O)CCC)S(=O)(=O)c2cccc([N+](=O)[O-])c2)cc1,4,16,-0.58,-46,x
Cc1cccc(N2C(=O)C3C4CC(=O)C(c5ccccc54)C3C2=O)c1C (stereo not drawn),-1,x,x,x,x
COc1ccccc1-n1c(COc2ccccc2-c2ccccc2)nnc1SCC(=O)c1c(N)n(C)c(=O)n(C)c1=O,14*,0,0.8,-50,8
COc1ccc(C2=NN(c3ccccc3)C(c3cn(CCC(=O)O)nc3-c3ccccc3)C2)cc1 (stereo not drawn),4,x,x,x,x
Cc1ccc(Nc2cnn(C34CC5CC(CC(CC(=O)O)(C5)C3)C4)c(=O)c2Cl)c(Cl)c1,0,x,x,x,x
COc1ccc(-c2[nH]ncc2CN2CCC(N3CCSCC3)CC2)c(F)c1,2,x,x,x,x
CCN(CC)S(=O)(=O)c1cccc(-c2nnc(SCc3nc4ccccc4s3)o2)c1,15*,-7,-1.4,-74,3
C=CCn1c(SCc2csc(C)n2)nc2sc3c(c2c1=O)CCC(C)C3 (stereo not drawn),15*,x,0.29,-29,2
CC(=O)c1c(O)cc(C)n(-c2ccc(F)cc2)c1=O,-2,x,x,x,x
CCn1c(SCC(=O)Nc2nc3ccccc3s2)nc2c(c1=O)SC(C)C2 (stereo not drawn),1,-8,-0.21,0,x
COn1c(SC(C)C)nc2ccccc2c1=O,0,-27,-0.56,-32,x
CCCCn1c(-c2nonc2N)nc2ccccc21,x,-7,-1.5,7,x
COc1ccc(Oc2ccc(/C=C/C(=O)c3cccc(OC)c3)cc2[N+](=O)[O-])cc1,11*,2,-0.53,-42,5
CCN(CC)S(=O)(=O)c1cccc(-c2nnc(-c3ccc(C)cc3)o2)c1,7,-11,-0.55,-30,x
COc1cc(NS(=O)(=O)c2ccc(NC(=S)NC(=O)/C=C/c3ccc(OC)c(OC)c3)cc2)ncn1,6,x,x,x,x
N#Cc1nc(COc2ccc(Cl)cc2)oc1NCc1ccc2c(c1)OCO2,7,-15,-0.55,-45,x
COc1ccc(-n2nc(C(=O)Nc3ccc(OC)c(OC)c3)c3c4ccccc4n(C)c3c2=O)cc1,13*,-2,-0.05,-82,5
COc1cc(/C=C/c2cc(C(=O)O)c3ccccc3n2)cc(OC)c1O,12*,x,x,x,5
Fc1ccccc1NC(=S)N(CCN1CCCCC1)Cc1ccco1,1,x,x,x,x
C=CCSC1=N/C(=C/c2ccsc2)C(=O)N1c1ccccc1,14*,0,-0.77,-51,2
CSCCC(NC(=O)c1ccc([N+](=O)[O-])cc1Cl)C(=O)OCC(=O)NCC(F)(F)F (stereo not drawn),0,4,0.94,-7,x
COc1ccc(CN2C(=O)c3ccccc3C(/C=N\OCc3ccc(C)cc3)C2=O)cc1 (stereo not drawn),14*,0,0.77,-36,4
COCCOC(=O)c1c(C)oc2ccc(OC(=O)c3c(OC)cccc3OC)cc12,12*,-7,-0.48,-34,1
SMILES,RAM inhibit,Yeast life ext,SDO1 yeast rescue,BB579 growth dn,RAM 5-FOA
CCOC(=O)c1c(-c2ccc(C)o2)csc1NC(=O)CSc1nncs1,12*,-20,-0.59,-63,1
Cc1cccc(CSCCNC(=O)c2ccc(N(C)S(=O)(=O)c3ccccc3)cc2)c1,18*,3,-0.76,-47,5
Cn1cccc1C(=O)OCC(=O)Nc1ccc2c(c1)OCO2,0,x,x,x,x
CC(=O)Nc1ccc(S(=O)(=O)N/N=C/c2ccc(C)s2)cc1,0,-2,0.96,-20,x
O=C(CCC1CCCCC1)Nc1ccccc1-c1ccccc1,25*,-15,-1.8,1,5
COCCn1c(=NC(=O)c2sc3ccccc3c2Cl)sc2cc(S(N)(=O)=O)ccc21,16*,4,-0.3,-34,2
CC(C)OC(=O)n1c(=S)oc2ccccc21,-2,-8,0.11,42,x
CCOC(=O)C(C)(C)N(Cc1cccc(C)c1)S(=O)(=O)c1cccc([N+](=O)[O-])c1,13*,-1,-1.2,-16,0
O=C(COc1cccc(F)c1)N1c2ccccc2Sc2ccccc21,15*,6,-1,-73,4
